Bioassay records from PubChem BioAssay.
M1 ag = human M1 muscarinic receptor agonists, primary screen, Fluo-8 calcium fluorescence, CHO-K1 cells, HTS. activation, % at 3 µM. AID 588814, 2011. CHO-K1 hM1, agonist mode; 0% DMSO, 100% acetylcholine EC100. Muscarinic acetylcholine receptor M1 (Homo sapiens), P11229. 360,000 compounds, 0.33% hits;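 active = activation above the run's mean compound activation plus 3 SD, cut at about 16% in these data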;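 note: peak over basal fluorescence ratio within a 140 s kinetic read after compound addition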
Target sequence (P11229 whole entry, looked up): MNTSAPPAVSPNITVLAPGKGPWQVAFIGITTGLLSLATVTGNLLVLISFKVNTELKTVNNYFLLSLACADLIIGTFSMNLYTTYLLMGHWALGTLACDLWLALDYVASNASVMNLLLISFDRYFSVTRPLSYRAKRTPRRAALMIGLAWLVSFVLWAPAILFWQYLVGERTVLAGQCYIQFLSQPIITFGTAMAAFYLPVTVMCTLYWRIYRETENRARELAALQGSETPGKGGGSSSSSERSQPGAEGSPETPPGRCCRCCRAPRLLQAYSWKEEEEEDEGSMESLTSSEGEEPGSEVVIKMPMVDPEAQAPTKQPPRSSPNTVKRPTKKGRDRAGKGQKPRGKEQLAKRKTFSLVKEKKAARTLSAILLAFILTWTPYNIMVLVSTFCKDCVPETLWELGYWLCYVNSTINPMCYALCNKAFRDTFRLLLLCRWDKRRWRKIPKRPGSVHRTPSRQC
M5 PAM = human M5 muscarinic receptor positive allosteric modulators, primary screen, CHO-K1 cells, Fluo-8 calcium fluorescence; Muscarinic acetylcholine receptor M5 (Homo sapiens), P08912; CHO-K1 hM5, ACh EC20 PAM; 0% = ACh EC20, 100% = ACh EC100; activation, % at 3 µM; 360,000 compounds, 0.3% hits; AID 624038, 2012;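 active = activation above the run cutoff, the mean activation of all test compounds plus 3 SD, cut at about 18% in these data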
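Assay system: CHO-K1 hM5 cells. Also added: acetylcholine at EC20 concentration, added after compound. Dosing: 3 µM, single dose. Times: compound preincubation 140 s before EC20 acetylcholine addition. Signal: Fluo-8 calcium fluorescence. Measure: % activation relative to EC20 and EC100 ACh responses. Repeats: singlicate, one well per test compound.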
CHRM5 agonist = human M5 muscarinic receptor agonists, primary screen, CHO-K1 cells, Fluo-8 calcium fluorescence; Muscarinic acetylcholine receptor M5 (Homo sapiens), P08912; CHO-K1 hM5 cells; 0% DMSO wells, 100% maximal acetylcholine response; activation, % at 3 µM; 360,000 compounds, 0.19% hits;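 active = activation above the run's mean over test compounds plus 3 SD, cut at about 23% in these data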;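 note: signal is peak over basal fluorescence ratio across the kinetic read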
CHRM5 antagonist = human M5 muscarinic receptor antagonists, primary screen, CHO cells, Fluo-8 calcium fluorescence; 360,000 compounds, 0.59% hits; inhibition, % at 3 µM; CHO-hM5 cells, ACh EC80; Muscarinic acetylcholine receptor M5 (Homo sapiens), P08912;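 active = inhibition above a per-plate cutoff, the mean of that plate's test compounds plus 3 SD, cut at about 27% in these data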;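 note: 0% = acetylcholine EC80 with DMSO and 100% = DMSO without agonist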
CHRM1 PAM = human M1 muscarinic receptor positive allosteric modulators, primary screen, CHO-K1 cells, Fluo-8 calcium fluorescence, 1536-well; Muscarinic acetylcholine receptor M1 (Homo sapiens), P11229; CHO-K1 hM1, ACh EC20; 0% = ACh EC20, 100% = maximal ACh; activation, % at 3 µM; 360,000 compounds, 0.088% hits; AID 588819, 2011; in the data active = activation above about 19%, passing the limit was not always enough
M1 antag = human M1 muscarinic receptor antagonists, primary screen, CHO-K1 cells, Fluo-8 calcium fluorescence, 1536-well; Muscarinic acetylcholine receptor M1 (Homo sapiens), P11229; CHO-K1 hM1, ACh EC80 antagonist; inhibition, % at 3 µM; 360,000 compounds, 1.3% hits; AID 588852, 2011;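 active = percent inhibition above its own plate's cutoff, namely the mean of that plate's compound wells plus 3 SD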;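 note: peak over basal fluorescence ratio during 140 s after agonist addition; 0% = ACh EC80 plus DMSO and 100% = DMSO alone without agonist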
Starred values were filed as active, the others as inactive. Compounds with a hit are over-represented: about 2% of the library has one in this group of screens.

`O=S(=O)(c1ccccc1)N1CCN(C2CCN(Cc3ccccc3)CC2)CC1` gave M1 ag -9.2, M5 PAM -28.2, CHRM5 agonist -10.6, CHRM5 antagonist 15.5, CHRM1 PAM -23.5 and M1 antag 24.8.
`Cc1ccc(CN(C)C(=O)CCNC(=O)c2ccc(Cl)cc2)o1` gave M1 ag -6.8, M5 PAM -5.4, CHRM5 agonist -0.4, CHRM5 antagonist 7.6, CHRM1 PAM 3.5 and M1 antag -4.6.
Screening COc1ccc2c(c1OC)C(=O)N1c3ccccc3C(=O)N(c3ccc(F)cc3)C21 (stereo not given) returned M1 ag 1.9, M5 PAM -18.0, CHRM5 agonist 3.6, CHRM5 antagonist 19.9, CHRM1 PAM -5.2 and M1 antag 25.1*.
For CC1(C(=O)NS(=O)(=O)c2ccc(Cl)s2)CCN1C(=O)Cc1ccc(Cl)cc1Cl (stereo not given) the results were M1 ag -3.7, M5 PAM -5.6, CHRM5 agonist -0.9, CHRM5 antagonist 3.1, CHRM1 PAM 11.0 and M1 antag -17.5.
For O=C1CSC(=S)N1Cc1ccccc1 the results were M1 ag -7.1, M5 PAM 0.1, CHRM5 agonist -0.9, CHRM5 antagonist 2.0, CHRM1 PAM 0.9 and M1 antag -12.4.
Screening CCC(=O)c1ccc(OCC(=O)Nc2cccc(S(=O)(=O)N(C)c3ccccc3)c2)cc1 returned M1 ag 2.6, M5 PAM -40.6, CHRM5 agonist 0.8, CHRM5 antagonist 33.6*, CHRM1 PAM -25.5 and M1 antag 55.9*.
Screening CCN(CC)CCNC(=O)c1ccc(NC(=O)c2cc(S(=O)(=O)N3CCCCC3)ccc2C)cc1 returned M1 ag -7.6, M5 PAM -38.5, CHRM5 agonist -9.7, CHRM5 antagonist 36.4*, CHRM1 PAM -25.6 and M1 antag 93.5*.
`Cc1sc2cc(-c3cccc([N+](=O)[O-])c3)c(-c3cccc([N+](=O)[O-])c3)c[n+]2c1C` gave M1 ag -10.2, M5 PAM -4.6, CHRM5 agonist -8.7, CHRM5 antagonist 15.1, CHRM1 PAM -21.6 and M1 antag 32.5*.
C=CCn1c(SCc2ccc(C(=O)Nc3nccs3)cc2)nnc1-c1ccc(C)c(Cl)c1 was read as M1 ag -3.2, M5 PAM -16.1, CHRM5 agonist 0.8, CHRM5 antagonist 26.9*, CHRM1 PAM -18.1 and M1 antag 24.4.
COc1cc(NCc2ccccc2)c2ncn(Cc3ccccc3)c2c1 was read as M1 ag 13.3, M5 PAM 21.8*, CHRM5 agonist 10.1, CHRM5 antagonist -23.6, CHRM1 PAM 17.5 and M1 antag -7.5.
Screening O=C1/C(=C\c2c(NCCOCCO)nc3ccccn3c2=O)SC(=S)N1Cc1ccco1 returned M1 ag 29.6*, M5 PAM -9.8, CHRM5 agonist 60.2*, CHRM5 antagonist 18.9, CHRM1 PAM -18.9 and M1 antag 33.6.
For O=C(NCc1ccc(F)cc1)c1cc(C2CCCN(C(=O)c3ccc4ccccc4c3)C2)on1 (stereo not given) the results were M1 ag -2.6, M5 PAM -3.0, CHRM5 agonist -0.1, CHRM5 antagonist 2.4, CHRM1 PAM -8.1 and M1 antag 7.5.
For CN1CCC(OC(=O)c2ccc(Br)cc2)CC1 the results were M1 ag -6.1, M5 PAM -11.5, CHRM5 agonist -7.6, CHRM5 antagonist 6.8, CHRM1 PAM -11.7 and M1 antag 4.4.
`CCOC(=O)C1CCCN(C/C(O)=C(\C#N)c2nc(-c3ccccc3)cs2)C1` (stereo not given) gave M1 ag 56.0*, M5 PAM -6.5, CHRM5 agonist 23.3*, CHRM5 antagonist -3.5, CHRM1 PAM -23.8 and M1 antag 21.6.
Screening COC(=O)C(C(=O)OC)C1CCCCC1NS(=O)(=O)c1ccc(C)cc1 (stereo not given) returned M5 PAM -4.0, CHRM5 agonist -0.8 and CHRM5 antagonist 8.0.
For COC(=O)C[C@@H]1CC[C@H](NC(=O)Cc2ccccn2)[C@@H](CO)O1 the results were M5 PAM 3.4, CHRM5 agonist 0.7 and CHRM5 antagonist -1.7.
Cn1ccnc1C1CCCCN1C(=O)c1cc(COc2ccc(F)cc2Cl)on1 (stereo not given) was read as M1 ag -12.9, M5 PAM -1.6, CHRM5 agonist -7.0, CHRM5 antagonist -1.9, CHRM1 PAM -31.9 and M1 antag 36.3*.
COCCCNC(=O)c1cn(Cc2c(F)cccc2Cl)nn1 was read as M1 ag -2.9, M5 PAM 30.4*, CHRM5 agonist 0.2, CHRM5 antagonist -13.7, CHRM1 PAM 6.3 and M1 antag -4.3.
For CNC(=S)N1N=C(c2ccc(OC)cc2)CC1c1ccc(Cl)cc1Cl (stereo not given) the results were M1 ag -11.2, M5 PAM -7.7, CHRM5 agonist -2.5, CHRM5 antagonist 1.3, CHRM1 PAM -4.5 and M1 antag -11.3.
Screening CCCN1CCN(CCCNC(=O)c2ccc3c(Cl)c4c(nc3c2)CCCC4)CC1 returned M1 ag -14.1, M5 PAM -1.0, CHRM5 agonist -8.6, CHRM5 antagonist 8.5, CHRM1 PAM -29.5 and M1 antag 34.4*.
Screening Cc1cccc(NC(=O)CCSc2ccccc2)c1C returned M1 ag -8.7, M5 PAM 3.5, CHRM5 agonist -3.7, CHRM5 antagonist 0.2, CHRM1 PAM 7.6 and M1 antag -1.1.
For O=C(Nc1ccc([N+](=O)[O-])cc1)Nc1ccc(OC(F)F)c(Cl)c1 the results were M1 ag 1.1, M5 PAM -19.4, CHRM5 agonist 8.1, CHRM5 antagonist 32.7*, CHRM1 PAM -15.0 and M1 antag 40.2*.
`COc1cc(OC)cc(-c2noc([C@@H]3O[C@H](CO)[C@H](O)[C@H](O)[C@H]3O)n2)c1` gave M1 ag -3.0, M5 PAM 1.0, CHRM5 agonist 0.1, CHRM5 antagonist 0.6, CHRM1 PAM 7.4 and M1 antag -15.9.
Screening O=C(Cc1ccc(F)cc1)Nc1nc(-c2ccc(F)cc2)cs1 returned M1 ag -9.1, M5 PAM -12.6, CHRM5 agonist -4.2, CHRM5 antagonist 8.2, CHRM1 PAM -29.6 and M1 antag 34.9*.
